Measured values published in ChEMBL document CHEMBL1764948, “Diversonol and blennolide derivatives from the endophytic fungus Microdiplodia sp.: absolute configuration of diversonol” (2011).
≈ marks a conversion by molar mass, not a printed value. Calls of active or inactive are those of the source. No cut-off for these calls is given here.

What follows are compounds tested on Escherichia coli (assay: Antibacterial activity against Escherichia coli K-12 by microtiter plate assay). Conditions: not given.
Type: functional, organism-based
How it was run: (§1)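 Minimum inhibitory concentration determined in liquid medium in microtiter wells.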

Compound	Activity
CC(C)[C@@H](C)/C=C/[C@@H](C)[C@H]1CC[C@H]2C3=CC=C4C[C@@H](O)CC[C@]4(C)[C@H]3CC[C@]12C [ERGOSTEROL]	inactive
Cc1cc(O)c2c(c1)O[C@@]1(C)[C@@H](O)CC[C@H](O)[C@]1(O)C2=O [DIVERSONOL]	inactive
C[C@]1([C@H]2CCC(=O)O2)CC(=O)c2c(O)cc(O)cc2O1 [MICRODIPLODIASONE]	inactive
C[C@H]1Oc2cccc(O)c2C(=O)[C@@H]1O	inactive
C[C@@]12Oc3cc(CO)cc(O)c3C(=O)[C@@]1(O)[C@@H](O)CC[C@@H]2O [MICRODIPLODIASOL]	inactive
COC1=CC(=O)[C@@H](O)[C@@]2(O)C(=O)c3c(O)cc(C)cc3O[C@]12C [MICRODIPLODIASOLOL]	inactive

These compounds were tested on Legionella pneumophila (assay: Antibacterial activity against Legionella pneumophila Corby by microtiter plate assay). Conditions: not given.
Type: functional
How it was run: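 Broth microdilution MIC in liquid medium in microtiter wells. Legionella pneumophila Corby grown in YEB medium (10 g ACES, 10 g yeast extract per 1000 mL water, pH 6.9, plus supplements). Value reported as the minimum inhibitory concentration.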

Compound	MIC [µg/mL]
CC(C)[C@@H](C)/C=C/[C@@H](C)[C@H]1CC[C@H]2C3=CC=C4C[C@@H](O)CC[C@]4(C)[C@H]3CC[C@]12C [ERGOSTEROL]	250 (≈ 0.63 mM)
Cc1cc(O)c2c(c1)O[C@@]1(C)[C@@H](O)CC[C@H](O)[C@]1(O)C2=O [DIVERSONOL]	1000 (≈ 3.4 mM)
C[C@]1([C@H]2CCC(=O)O2)CC(=O)c2c(O)cc(O)cc2O1 [MICRODIPLODIASONE]	1000 (≈ 3.59 mM)
C[C@H]1Oc2cccc(O)c2C(=O)[C@@H]1O	1000 (≈ 5.15 mM)
C[C@@]12Oc3cc(CO)cc(O)c3C(=O)[C@@]1(O)[C@@H](O)CC[C@@H]2O [MICRODIPLODIASOL]	125 (≈ 0.403 mM)
COC1=CC(=O)[C@@H](O)[C@@]2(O)C(=O)c3c(O)cc(C)cc3O[C@]12C [MICRODIPLODIASOLOL]	1000 (≈ 3.12 mM)
NC[C@H]1O[C@H](O[C@H]2[C@H](O)[C@@H](O[C@H]3O[C@H](CO)[C@@H](O)[C@H](N)[C@H]3O)[C@H](N)C[C@@H]2N)[C@H](O)[C@@H](O)[C@@H]1O [KANAMYCIN]	12.5 (≈ 0.0258 mM)

These compounds were tested on Priestia megaterium (assay: Antibacterial activity against Bacillus megaterium by microtiter plate assay). Conditions: not given.
Type: functional, organism-based
How it was run: as §1

Compound	Activity
CC(C)[C@@H](C)/C=C/[C@@H](C)[C@H]1CC[C@H]2C3=CC=C4C[C@@H](O)CC[C@]4(C)[C@H]3CC[C@]12C [ERGOSTEROL]	inactive
Cc1cc(O)c2c(c1)O[C@@]1(C)[C@@H](O)CC[C@H](O)[C@]1(O)C2=O [DIVERSONOL]	inactive
C[C@]1([C@H]2CCC(=O)O2)CC(=O)c2c(O)cc(O)cc2O1 [MICRODIPLODIASONE]	inactive
C[C@H]1Oc2cccc(O)c2C(=O)[C@@H]1O	inactive
C[C@@]12Oc3cc(CO)cc(O)c3C(=O)[C@@]1(O)[C@@H](O)CC[C@@H]2O [MICRODIPLODIASOL]	inactive
COC1=CC(=O)[C@@H](O)[C@@]2(O)C(=O)c3c(O)cc(C)cc3O[C@]12C [MICRODIPLODIASOLOL]	inactive

These compounds were tested on Microbotryum violaceum (assay: Antifungal activity against Microbotryum violaceum assessed as zone of inhibition measured as radius at 50 ug by agar diffusion assay). Conditions: not given.
Type: functional
How it was run: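 Samples at 1 mg/mL in acetone; 50 μg applied to a 9 mm sterile filter disk on MPY agar. The plate was then sprayed with a Microbotryum violaceum suspension and incubated at 20 °C. The inhibition zone radius was measured in mm from the disk centre.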

Compound	Activity	inhibition zone (IZ) [mm]
CC(C)[C@@H](C)/C=C/[C@@H](C)[C@H]1CC[C@H]2C3=CC=C4C[C@@H](O)CC[C@]4(C)[C@H]3CC[C@]12C [ERGOSTEROL]	inactive	
NYSTATIN		20

Same assay, conditions: read-out: IZ

Compound	zone of inhibition at 50 µg/disc [mm]
Cc1cc(O)c2c(c1)O[C@@]1(C)[C@@H](O)CC[C@H](O)[C@]1(O)C2=O [DIVERSONOL]	0
C[C@]1([C@H]2CCC(=O)O2)CC(=O)c2c(O)cc(O)cc2O1 [MICRODIPLODIASONE]	0
CC(C)=O [ACETONE]	0
CC1(C)S[C@@H]2[C@H](NC(=O)Cc3ccccc3)C(=O)N2[C@H]1C(=O)O [PENICILLIN G]	0
CN(C)[C@@H]1C(O)=C(C(N)=O)C(=O)[C@@]2(O)C(O)=C3C(=O)c4c(O)cccc4[C@@](C)(O)[C@H]3C[C@@H]12 [TETRACYCLINE]	0
COC1=CC(=O)[C@@H](O)[C@@]2(O)C(=O)c3c(O)cc(C)cc3O[C@]12C [MICRODIPLODIASOLOL]	6
C[C@@H]1C[C@@H]([C@H](O)CC2CC(=O)NC(=O)C2)C(=O)[C@@H](C)C1 [CYCLOHEXIMIDE]	50
